ChEMBL document CHEMBL1138325, “Design, synthesis, in vitro, and in vivo characterization of phenylpiperazines and pyridinylpiperazines as potent and selective antagonists of the melanocortin-4 receptor” (J Med Chem, 2007)
Calls of active or inactive are those of the source. The rule behind the calls is not given here.

Columns and labels:
[1] = Half life in CD1 mouse at 5 mg/kg, iv; assay type: ADME, organism-based; parameters: dose 5 mg/kg, route intravenous; settings: in vivo
Outline: (§1)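 CD-1 mice, three animals, dosed i.v. at 5 mg/kg and by oral gavage at 10 mg/kg. Plasma CL, Vd, t1/2, Cmax, Tmax, oral AUC and F% were derived. Brain concentrations and brain/plasma ratios at 1 and 4 h were taken from the i.v. dosing.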

[2] = Ratio of drug level in brain to plasma in CD1 mouse at 5 mg/kg, iv after 1 hr; assay type: ADME, organism-based; parameters: dose 5 mg/kg, route intravenous; settings: brain and plasma, read-out: BPR
[3] = AUC in dog at 10 mg/kg, po; assay type: ADME, organism-based, Canis lupus familiaris; parameters: dose 10 mg/kg, route oral; settings: plasma
[4] = Tmax in CD1 mouse at 10 mg/kg, po; assay type: ADME, organism-based; parameters: dose 10 mg/kg, route oral; settings: in vivo
Outline: (§2)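 CD-1 mice, three animals per route; single i.v. dose at 5 mg/kg and oral gavage at 10 mg/kg. Plasma PK parameters derived; brain concentrations and brain/plasma ratios taken from the i.v. dosing at 1 and 4 h.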

Mus musculus [5] = experiment: Increase in body weight in Lewis lung carcinoma bearing C57BL/6J mouse at 3 mg/kg, ip bid after 4 days; assay type: functional, organism-based; parameters: dose 3 mg/kg
Outline: (§3)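 Male C57BL/6J mice inoculated with Lewis lung carcinoma cells. From day 11 after inoculation, mice were dosed i.p. twice daily at 3 or 9 mg/kg for 4 days and compared with vehicle-treated tumor-bearing controls. Food intake and body weight were recorded; lean body mass was measured by DEXA.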

[6] = Ratio of drug level in brain to plasma in Sprague-Dawley rat at 10 mg/kg, po after 1 hr; assay type: ADME, organism-based; parameters: dose 10 mg/kg, route oral; settings: brain and plasma, read-out: BPR
Outline: (§4)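 Sprague–Dawley rats, three animals per route; i.v. dose 5 mg/kg and oral 10 mg/kg. Brain concentrations and brain/plasma ratios taken from the oral dosing at 1 and 4 h post-dose.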

[7] = AUC in CD1 mouse at 10 mg/kg, ip; assay type: ADME, organism-based; parameters: dose 10 mg/kg, route intraperitoneal; settings: plasma
Outline: (§5)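 CD-1 mice, single intraperitoneal dose of 10 mg/kg, n = 3. Plasma concentration followed over time, giving Cmax, Tmax and AUC.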

[8] = AUC in Sprague-Dawley rat at 10 mg/kg, po; assay type: ADME, organism-based; parameters: dose 10 mg/kg, route oral; settings: plasma
[9] = Oral bioavailability in Sprague-Dawley rat at 10 mg/kg, po; assay type: ADME, organism-based; settings: in vivo; outline: as §4
[10] = Cmax in dog at 10 mg/kg, po; assay type: ADME, organism-based, Canis lupus familiaris; parameters: dose 10 mg/kg, route oral; settings: in vivo
[11] = Cmax in CD1 mouse at 10 mg/kg, ip; assay type: ADME, organism-based; parameters: dose 10 mg/kg, route intraperitoneal; settings: in vivo; outline: as §5
Melanocortin receptor 5 = Melanocortin receptor 5 (Homo sapiens, UniProt P33032); experiment: Displacement of [125I]NDPMSH from human MC5R expressed in HEK293 cells; assay type: cell-based
[12] = Bioavailability in CD1 mouse at 10 mg/kg, po; assay type: ADME, organism-based; settings: in vivo; outline: as §1
[13] = Drug level in CD1 mouse brain at 5 mg/kg, iv after 1 hr; assay type: ADME, organism-based; parameters: dose 5 mg/kg, route intravenous; settings: read-out: Drug uptake; outline: as §1
Melanocortin receptor 3 [14] = target: Melanocortin receptor 3 (Homo sapiens, UniProt P41968); experiment: Displacement of [125I]NDPMSH from human MC3R expressed in HEK293 cells; assay type: cell-based
Melanocortin receptor 3 [15] = target: Melanocortin receptor 3 (Mus musculus, UniProt P33033); experiment: Binding affinity to mouse MC3R
Melanocortin receptor 4 [16] = target: T1, Melanocortin receptor 4 (Homo sapiens, UniProt P32245); experiment: Antagonist activity at human MC4R expressed in HEK293 cells assessed as inhibition of alpha-MSH-stimulated cAMP production; assay type: functional, cell-based
[17] = Half life in Sprague-Dawley rat at 5 mg/kg, iv and 10 mg/kg, po; assay type: ADME, organism-based; settings: in vivo
Cytochrome P450 3A4 = Cytochrome P450 3A4 (Homo sapiens, UniProt P08684); experiment: Inhibition of CYP3A4; assay type: ADME
[18] = Plasma concentration in CD1 mouse at 10 mg/kg, ip after 8 hrs; assay type: ADME, organism-based; parameters: dose 10 mg/kg, route intraperitoneal
[19] = target: Melanocyte-stimulating hormone receptor (Homo sapiens, UniProt Q01726); experiment: Displacement of [125I]NDPMSH from human MC1R expressed in HEK293 cells at 10 uM; assay type: cell-based
Cytochrome P450 2C19 = Cytochrome P450 2C19 (Homo sapiens, UniProt P33261); experiment: Inhibition of CYP2C19; assay type: ADME
[20] = Ratio of drug level in brain to plasma in Sprague-Dawley rat at 10 mg/kg, po after 4 hrs; assay type: ADME, organism-based; parameters: dose 10 mg/kg, route oral; settings: brain and plasma, read-out: BPR; outline: as §4
[21] = Half life in dog at 5 mg/kg, iv; assay type: ADME, organism-based, Canis lupus familiaris; parameters: dose 5 mg/kg, route intravenous; settings: in vivo
[22] = Cmax in Sprague-Dawley rat at 10 mg/kg, po; assay type: ADME, organism-based; parameters: dose 10 mg/kg, route oral; settings: in vivo
[23] = AUC in monkey at 10 mg/kg, po; assay type: ADME, organism-based, Macaca mulatta; parameters: dose 10 mg/kg, route oral; settings: rhesus monkey, plasma
[24] = Drug level in Sprague-Dawley rat brain at 10 mg/kg, po after 1 hr; assay type: ADME, organism-based; parameters: dose 10 mg/kg, route oral; settings: read-out: Drug uptake
[25] = Tmax in dog at 10 mg/kg, po; assay type: ADME, organism-based, Canis lupus familiaris; parameters: dose 10 mg/kg, route oral; settings: in vivo
Mus musculus [26] = experiment: Increase in lean body mass in Lewis lung carcinoma bearing C57BL/6J mouse at 3 mg/kg, ip bid after 4 days; assay type: functional; settings: route intraperitoneal; outline: as §3
[27] = Half life in monkey at 5 mg/kg, iv; assay type: ADME, organism-based, Macaca mulatta; parameters: dose 5 mg/kg, route intravenous; settings: rhesus monkey, in vivo
[28] = Volume of distribution in Sprague-Dawley rat at 5 mg/kg, iv and 10 mg/kg, po; assay type: ADME, organism-based; settings: in vivo; outline: as §4
[29] = AUC in CD1 mouse at 10 mg/kg, po; assay type: ADME, organism-based; parameters: dose 10 mg/kg, route oral; settings: plasma; outline: as §1
[30] = Ratio of drug level in brain to plasma in CD1 mouse at 5 mg/kg, iv after 4 hrs; assay type: ADME, organism-based; parameters: dose 5 mg/kg, route intravenous; settings: brain and plasma, read-out: BPR
[31] = Cmax in CD1 mouse at 10 mg/kg, po after 6 hrs; assay type: ADME, organism-based; parameters: dose 10 mg/kg, route oral; settings: in vivo; outline: as §1
[32] = Volume of distribution in monkey at 5 mg/kg, iv; assay type: ADME, organism-based, Macaca mulatta; parameters: dose 5 mg/kg, route intravenous; settings: rhesus monkey, in vivo
[33] = Clearance in monkey at 5 mg/kg, iv; assay type: ADME, organism-based, Macaca mulatta; parameters: dose 5 mg/kg, route intravenous; settings: rhesus monkey, in vivo
Melanocortin receptor 4 [34] = target: T1, Melanocortin receptor 4; experiment: Displacement of [125I]NDPMSH from human MC4R expressed in HEK293 cells; assay type: cell-based
[35] = AUC in monkey at 5 mg/kg, iv; assay type: ADME, organism-based, Macaca mulatta; parameters: dose 5 mg/kg, route intravenous; settings: rhesus monkey, plasma
Cytochrome P450 2C9 = Cytochrome P450 2C9 (Homo sapiens, UniProt P11712); experiment: Inhibition of CYP2C9; assay type: ADME
[36] = AUC in dog at 5 mg/kg, iv; assay type: ADME, organism-based, Canis lupus familiaris; parameters: dose 5 mg/kg, route intravenous; settings: plasma
[37] = Bioavailability in monkey at 10 mg/kg, po; assay type: ADME, organism-based, Macaca mulatta; settings: rhesus monkey, in vivo
[38] = Volume of distribution in dog at 5 mg/kg, iv; assay type: ADME, organism-based, Canis lupus familiaris; parameters: dose 5 mg/kg, route intravenous; settings: in vivo
[39] = Volume of distribution in CD1 mouse at 5 mg/kg, iv; assay type: ADME, organism-based; parameters: dose 5 mg/kg, route intravenous; settings: in vivo; outline: as §2
Mus musculus [40] = experiment: Increase in body weight in Lewis lung carcinoma bearing C57BL/6J mouse at 9 mg/kg, ip bid after 4 days; assay type: functional, organism-based; parameters: dose 9 mg/kg; outline: as §3
[41] = target: Growth hormone secretagogue receptor type 1 (Homo sapiens, UniProt Q92847); experiment: Agonist activity at GHSR; assay type: functional
[42] = Drug level in CD1 mouse brain at 5 mg/kg, iv after 4 hrs; assay type: ADME, organism-based; parameters: dose 5 mg/kg, route intravenous; settings: read-out: Drug uptake; outline: as §1
[43] = Drug level in Sprague-Dawley rat brain at 10 mg/kg, po after 4 hrs; assay type: ADME, organism-based; parameters: dose 10 mg/kg, route oral; settings: read-out: Drug uptake
[44] = Clearance in Sprague-Dawley rat at 5 mg/kg, iv and 10 mg/kg, po; assay type: ADME, organism-based; settings: in vivo
Melanocortin receptor 4 [45] = target: Melanocortin receptor 4 (Mus musculus, UniProt P56450); experiment: Binding affinity to mouse MC4R
[46] = Tmax in monkey at 10 mg/kg, po; assay type: ADME, organism-based, Macaca mulatta; parameters: dose 10 mg/kg, route oral; settings: rhesus monkey, in vivo
[47] = Tmax in CD1 mouse at 10 mg/kg, ip; assay type: ADME, organism-based; parameters: dose 10 mg/kg, route intraperitoneal; settings: in vivo

T1 sequence (P32245 whole entry): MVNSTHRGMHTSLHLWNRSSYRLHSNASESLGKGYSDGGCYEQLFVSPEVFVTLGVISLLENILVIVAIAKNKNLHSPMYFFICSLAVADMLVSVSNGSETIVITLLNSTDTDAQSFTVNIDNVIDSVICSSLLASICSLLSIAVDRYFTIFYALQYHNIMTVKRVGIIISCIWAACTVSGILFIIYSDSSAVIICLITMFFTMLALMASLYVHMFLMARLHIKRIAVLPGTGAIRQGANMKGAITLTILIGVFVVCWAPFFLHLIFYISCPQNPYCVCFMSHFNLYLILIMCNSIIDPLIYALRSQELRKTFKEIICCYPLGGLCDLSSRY
Growth hormone secretagogue receptor type 1, sequence (Q92847 whole entry): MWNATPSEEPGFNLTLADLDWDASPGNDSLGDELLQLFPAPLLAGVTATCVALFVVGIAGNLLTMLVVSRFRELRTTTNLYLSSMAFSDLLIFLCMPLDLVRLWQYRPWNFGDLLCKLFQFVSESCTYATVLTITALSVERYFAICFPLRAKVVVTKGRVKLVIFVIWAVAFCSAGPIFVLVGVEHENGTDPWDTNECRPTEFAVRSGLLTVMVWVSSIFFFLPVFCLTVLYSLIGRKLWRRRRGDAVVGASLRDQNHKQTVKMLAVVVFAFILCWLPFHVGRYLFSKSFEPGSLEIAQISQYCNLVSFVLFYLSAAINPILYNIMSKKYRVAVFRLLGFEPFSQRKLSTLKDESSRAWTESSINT
Melanocortin receptor 5, sequence (P33032 whole entry): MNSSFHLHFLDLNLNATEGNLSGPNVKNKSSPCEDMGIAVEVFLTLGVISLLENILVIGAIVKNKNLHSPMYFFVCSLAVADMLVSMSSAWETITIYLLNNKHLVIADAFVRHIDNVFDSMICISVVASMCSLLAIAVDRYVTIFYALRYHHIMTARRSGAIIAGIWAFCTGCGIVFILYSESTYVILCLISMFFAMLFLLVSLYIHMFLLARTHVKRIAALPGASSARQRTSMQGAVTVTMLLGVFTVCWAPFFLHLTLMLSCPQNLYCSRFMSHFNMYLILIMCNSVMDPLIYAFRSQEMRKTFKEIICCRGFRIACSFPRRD
Cytochrome P450 3A4, sequence (P08684 whole entry): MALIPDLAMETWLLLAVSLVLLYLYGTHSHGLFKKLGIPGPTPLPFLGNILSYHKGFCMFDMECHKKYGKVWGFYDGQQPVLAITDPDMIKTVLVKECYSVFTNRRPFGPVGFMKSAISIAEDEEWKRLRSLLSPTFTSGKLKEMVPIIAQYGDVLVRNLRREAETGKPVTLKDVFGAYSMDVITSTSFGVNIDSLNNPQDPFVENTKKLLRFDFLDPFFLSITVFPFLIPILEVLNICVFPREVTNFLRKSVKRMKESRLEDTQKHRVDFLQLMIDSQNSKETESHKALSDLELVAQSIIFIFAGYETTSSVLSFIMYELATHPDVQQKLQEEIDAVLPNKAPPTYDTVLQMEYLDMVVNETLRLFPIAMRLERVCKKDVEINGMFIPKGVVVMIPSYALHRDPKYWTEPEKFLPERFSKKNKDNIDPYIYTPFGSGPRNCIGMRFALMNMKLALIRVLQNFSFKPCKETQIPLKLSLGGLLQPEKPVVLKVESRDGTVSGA
Melanocortin receptor 4 (Mus musculus, UniProt P56450), sequence (P56450 whole entry): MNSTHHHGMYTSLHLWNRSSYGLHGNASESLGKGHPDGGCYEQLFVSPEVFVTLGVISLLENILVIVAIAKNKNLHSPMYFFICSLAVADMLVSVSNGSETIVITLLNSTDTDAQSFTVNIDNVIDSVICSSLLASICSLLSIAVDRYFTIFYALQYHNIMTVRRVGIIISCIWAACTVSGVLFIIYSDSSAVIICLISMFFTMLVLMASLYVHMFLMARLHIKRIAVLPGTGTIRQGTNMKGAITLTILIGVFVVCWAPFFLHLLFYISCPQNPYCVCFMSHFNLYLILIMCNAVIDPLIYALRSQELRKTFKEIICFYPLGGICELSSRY
Melanocyte-stimulating hormone receptor, sequence (Q01726 whole entry, looked up): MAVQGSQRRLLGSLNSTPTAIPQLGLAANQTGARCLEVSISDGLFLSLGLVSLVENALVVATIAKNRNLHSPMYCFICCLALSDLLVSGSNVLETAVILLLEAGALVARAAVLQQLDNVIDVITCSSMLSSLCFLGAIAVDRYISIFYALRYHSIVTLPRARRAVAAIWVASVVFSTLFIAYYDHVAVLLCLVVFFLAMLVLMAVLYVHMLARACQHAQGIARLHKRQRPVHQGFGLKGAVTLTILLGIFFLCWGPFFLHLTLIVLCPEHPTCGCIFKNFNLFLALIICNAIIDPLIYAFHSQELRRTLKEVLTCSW
Cytochrome P450 2C19, sequence (P33261 whole entry): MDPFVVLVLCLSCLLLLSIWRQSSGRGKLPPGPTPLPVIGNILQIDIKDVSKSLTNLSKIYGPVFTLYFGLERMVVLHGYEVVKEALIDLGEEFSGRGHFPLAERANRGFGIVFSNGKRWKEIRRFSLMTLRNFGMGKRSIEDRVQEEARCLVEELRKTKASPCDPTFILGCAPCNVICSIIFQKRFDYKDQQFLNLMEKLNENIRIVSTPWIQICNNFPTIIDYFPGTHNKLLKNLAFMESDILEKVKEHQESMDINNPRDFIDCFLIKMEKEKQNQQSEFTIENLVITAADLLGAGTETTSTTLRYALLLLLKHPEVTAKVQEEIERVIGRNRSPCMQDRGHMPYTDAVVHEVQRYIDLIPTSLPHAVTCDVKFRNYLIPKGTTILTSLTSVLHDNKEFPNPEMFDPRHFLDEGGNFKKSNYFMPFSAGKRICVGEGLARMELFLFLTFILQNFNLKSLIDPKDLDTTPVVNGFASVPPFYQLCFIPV
Melanocortin receptor 3 (Mus musculus, UniProt P33033), sequence (P33033 whole entry): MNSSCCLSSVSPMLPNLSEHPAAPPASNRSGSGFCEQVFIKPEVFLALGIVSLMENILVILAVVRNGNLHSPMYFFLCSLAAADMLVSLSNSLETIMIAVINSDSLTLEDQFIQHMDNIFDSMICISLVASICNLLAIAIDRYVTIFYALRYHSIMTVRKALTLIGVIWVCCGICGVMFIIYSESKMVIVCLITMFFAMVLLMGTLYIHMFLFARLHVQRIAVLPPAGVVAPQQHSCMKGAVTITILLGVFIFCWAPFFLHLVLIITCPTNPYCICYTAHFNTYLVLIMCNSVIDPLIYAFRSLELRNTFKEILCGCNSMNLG
Melanocortin receptor 3 (Homo sapiens, UniProt P41968), sequence (P41968 whole entry): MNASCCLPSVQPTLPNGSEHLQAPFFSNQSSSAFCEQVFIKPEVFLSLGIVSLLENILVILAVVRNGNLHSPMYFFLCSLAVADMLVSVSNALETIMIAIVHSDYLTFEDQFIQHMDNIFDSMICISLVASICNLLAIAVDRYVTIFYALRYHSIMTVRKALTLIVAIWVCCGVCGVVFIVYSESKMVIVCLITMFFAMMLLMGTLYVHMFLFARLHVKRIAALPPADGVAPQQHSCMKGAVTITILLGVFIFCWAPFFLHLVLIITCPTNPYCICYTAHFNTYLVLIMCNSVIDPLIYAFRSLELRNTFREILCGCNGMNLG
Cytochrome P450 2C9, sequence (P11712 whole entry): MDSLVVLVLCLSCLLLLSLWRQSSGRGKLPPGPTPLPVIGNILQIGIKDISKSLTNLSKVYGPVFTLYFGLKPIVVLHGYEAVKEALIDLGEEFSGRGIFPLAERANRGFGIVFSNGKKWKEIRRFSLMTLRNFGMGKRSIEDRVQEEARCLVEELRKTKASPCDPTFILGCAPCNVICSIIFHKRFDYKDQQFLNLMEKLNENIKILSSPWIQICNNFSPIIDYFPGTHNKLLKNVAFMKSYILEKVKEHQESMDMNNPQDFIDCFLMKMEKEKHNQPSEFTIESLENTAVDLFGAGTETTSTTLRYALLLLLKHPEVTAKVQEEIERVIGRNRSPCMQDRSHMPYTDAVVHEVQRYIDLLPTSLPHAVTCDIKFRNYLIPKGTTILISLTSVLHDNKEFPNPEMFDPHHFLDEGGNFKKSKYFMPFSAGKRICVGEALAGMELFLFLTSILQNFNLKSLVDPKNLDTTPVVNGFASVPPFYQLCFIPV

SMILES: CC(C)C[C@H](NC(=O)CCN(C)C)c1cc(Cl)ccc1N1CCN(C(=O)[C@H](C)Cc2ccc(Cl)cc2)CC1
- half-life [1]: 3.5 h
- Kp at 1 h [2]: 2.4
- AUC [3]: 1480 ng·h/mL
- Tmax [4]: 0.5 h
- Activity (Mus musculus [5]): Active
- Kp at 1 h [6]: 0.1
- AUC [7]: 3070 ng·h/mL
- AUC [8]: 1870 ng·h/mL
- bioavailability [9]: 18%
- Cmax [10]: 142 ng/mL
- Cmax [11]: 1520 ng/mL
- Ki (Melanocortin receptor 5): 600 nM
- bioavailability [12]: 23%
- concentration at 1 h [13]: 800 ng/g
- Ki (Melanocortin receptor 3 [14]): 710 nM
- Ki (Melanocortin receptor 3 [15]): 340 nM
- IC50 (Melanocortin receptor 4 [16]): 930 nM
- half-life [17]: 2.2 h
- IC50 (Cytochrome P450 3A4): > 10000 nM
- concentration at 8 h [18]: 100 ng/mL
- Activity [19]: 20%
- IC50 (Cytochrome P450 2C19): > 10000 nM
- Kp at 4 h [20]: 0.3
- half-life [21]: 4.7 h
- Cmax [22]: 163 ng/mL
- AUC [23]: 1070 ng·h/mL
- concentration at 1 h [24]: 3 ng/g
- Tmax [25]: 1 h
- Activity (Mus musculus [26]): 7%
- half-life [27]: 4.1 h
- Vd [28]: 2.5 L/kg
- AUC [29]: 1160 ng·h/mL
- Kp at 4 h [30]: 2.2
- Cmax [31]: 132 ng/mL
- Vd [32]: 8.5 L/kg
- clearance [33]: 24.3 mL/min/kg
- Ki (Melanocortin receptor 4 [34]): 3.4 nM
- AUC [35]: 3700 ng·h/mL
- IC50 (Cytochrome P450 2C9): > 10000 nM
- AUC [36]: 2510 ng·h/mL
- bioavailability [37]: 13.1%
- Vd [38]: 11.8 L/kg
- Vd [39]: 11 L/kg
- Activity (Mus musculus [40]): Active
- EC50 [41]: 720 nM
- Intrinsic activity [41]: 47%
- concentration at 4 h [42]: 177 ng/g
- concentration at 4 h [43]: 27 ng/g
- clearance [44]: 13 mL/min/kg
- Ki (Melanocortin receptor 4 [45]): 18 nM
- Tmax [46]: 2.7 h
- Tmax [47]: 0.3 h
